Drawing on ChEMBL document CHEMBL3272012, “5-(Tetradecyloxy)-2-furancarboxylic acid and related hypolipidemic fatty acid-like alkyloxyarylcarboxylic acids” (J Med Chem, 1977), this text covers Activity and inhibition in vivo for 6 compounds.

Data set [1] relates to Rattus norvegicus. Kind of data set: Increase in liver weight in Wistar rat at 311 umol/kg/day administered through diet for 10 days. The class given is ADME, organism-based. The conditions noted are these: in vivo, po, 240 h.
Data set [2] concerns Rattus norvegicus. Description: Hypolipidemic activity in Wistar rat assessed as reduction in plasma cholesterol level at 311 umol/kg/day administered through diet for 10 days. The class given is functional. The note with it: 240 h. The essentials: (§1)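 Young male Wistar rats, 170-190 g at start, in groups of six, given compound mixed into Purina Lab Chow ad libitum for 4 or 10 days as stated. Daily dose was calculated from food consumption and body weight. Plasma was taken by cardiac puncture at the end and cholesterol measured by automated procedure. Results are % reduction versus a concurrent untreated control group, with Student's t test.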

Data set [3] has as its system Rattus norvegicus. Description: Increase in cholesterol level in Wistar rat liver at 311 umol/kg/day administered through diet for 10 days. The class given is ADME, organism-based. The note with it: in vivo, po, 240 h.
The test system of data set [4] is Rattus norvegicus. Description: Hypolipidemic activity in Wistar rat assessed as reduction in plasma triglyceride level at 311 umol/kg/day administered through diet for 10 days. The conditions noted are these: 240 h. The class given is functional. In outline:
(§2)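 Young male Wistar rats, 170-190 g initial weight, six per group, fed drug mixed thoroughly into Purina Lab Chow ad libitum for the stated days; daily dose calculated from food consumption and body weight. Bled by cardiac puncture at end; plasma cholesterol and triglycerides by automated procedures, expressed as percent reduction versus simultaneous untreated controls; Student's t test.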

The test system of data set [5] is Rattus norvegicus. Kind of data set: Hypolipidemic activity in Wistar rat assessed as reduction in plasma cholesterol level at 312 umol/kg/day administered through diet for 10 days. The class given is functional. The conditions noted are these: 240 h. In outline:
as §1

Data set [6] deals with Rattus norvegicus. Description: Increase in cholesterol level in Wistar rat liver at 312 umol/kg/day administered through diet for 10 days. It counts as ADME, organism-based. The conditions noted are these: in vivo, po, 240 h.
Data set [7] relates to Rattus norvegicus. Description: Hypolipidemic activity in Wistar rat assessed as reduction in plasma triglyceride level at 312 umol/kg/day administered through diet for 10 days. It counts as functional. The conditions noted are these: 240 h. In outline: as §2
For data set [8], the system named is Rattus norvegicus. Kind of data set: Increase in liver weight in Wistar rat at 312 umol/kg/day administered through diet for 10 days. The class given is ADME, organism-based. The note with it: in vivo, po, 240 h.
For data set [9], the system named is Rattus norvegicus. Kind of data set: Hypolipidemic activity in Wistar rat assessed as reduction in plasma cholesterol level at 509 umol/kg/day administered through diet for 4 days. The conditions noted are these: 96 h. It counts as functional. In outline: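 Young male Wistar rats, 170-190 g initial weight, groups of six, given compound mixed thoroughly into Purina Lab Chow ad libitum for 4 or 10 days as stated. Daily dose calculated from food consumption and body weight. Bled by cardiac puncture at end of treatment; plasma cholesterol measured by automated procedure. Expressed as percent reduction versus simultaneous untreated control group; Student's t test.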

Data set [10] has as its system Rattus norvegicus. Kind of data set: Increase in liver weight in Wistar rat at 509 umol/kg/day administered through diet for 4 days. The class given is ADME, organism-based. The conditions noted are these: in vivo, po, 96 h.
Data set [11] has as its system Rattus norvegicus. Description: Hypolipidemic activity in Wistar rat assessed as reduction in plasma triglyceride level at 509 umol/kg/day administered through diet for 4 days. The class given is functional. The conditions noted are these: 96 h.
Data set [12] relates to Rattus norvegicus. Kind of data set: Increase in cholesterol level in Wistar rat liver at 509 umol/kg/day administered through diet for 4 days. The class given is ADME, organism-based. The note with it: in vivo, po, 96 h.
For data set [13], the system named is Rattus norvegicus. Kind of data set: Hypolipidemic activity in Wistar rat assessed as reduction in plasma triglyceride level at 84 umol/kg/day administered through diet for 10 days. The class given is functional. The note with it: 240 h.
Data set [14] has as its system Rattus norvegicus. Description: Increase in liver weight in Wistar rat at 84 umol/kg/day administered through diet for 10 days. It counts as ADME, organism-based. The conditions noted are these: in vivo, po, 240 h.
Data set [15] has as its system Rattus norvegicus. Kind of data set: Hypolipidemic activity in Wistar rat assessed as reduction in plasma triglyceride level at 169 umol/kg/day administered through diet for 10 days. The note with it: 240 h. It counts as functional. In outline: as §2
The test system of data set [16] is Rattus norvegicus. Description: Hypolipidemic activity in Wistar rat assessed as reduction in plasma cholesterol level at 169 umol/kg/day administered through diet for 10 days. The note with it: 240 h. It counts as functional. In outline: as §1
Data set [17] has as its system Rattus norvegicus. Description: Hypolipidemic activity in Wistar rat assessed as reduction in plasma cholesterol level at 84 umol/kg/day administered through diet for 10 days. The class given is functional. The note with it: AT84, Plasma, 240 h. In outline:
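Young male Wistar rats (initial weight 170-190 g), groups of six, fed compound mixed into Purina Lab Chow ad libitum for 4 or 10 days; daily dose calculated from food consumption and body weight. Bled by cardiac puncture; plasma cholesterol and triglycerides by automated procedures; percent reduction versus simultaneous untreated controls, Student's t test.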

Data set [18] concerns Rattus norvegicus. Kind of data set: Increase in cholesterol level in Wistar rat liver at 332 umol/kg/day administered through diet for 10 days. The note with it: in vivo, po, 240 h. It counts as ADME, organism-based.
Data set [19] concerns Rattus norvegicus. Description: Hypolipidemic activity in Wistar rat assessed as reduction in plasma cholesterol level at 332 umol/kg/day administered through diet for 10 days. The conditions noted are these: 240 h. The class given is functional. In outline:
as §1

The subject of data set [20] is Rattus norvegicus. Kind of data set: Increase in liver weight in Wistar rat at 169 umol/kg/day administered through diet for 10 days. The class given is ADME, organism-based. The conditions noted are these: in vivo, po, 240 h.
Data set [21] concerns Rattus norvegicus. Description: Increase in cholesterol level in Wistar rat liver at 84 umol/kg/day administered through diet for 10 days. The class given is ADME, organism-based. The conditions noted are these: in vivo, po, 240 h.
For data set [22], the system named is Rattus norvegicus. Description: Hypolipidemic activity in Wistar rat assessed as reduction in plasma triglyceride level at 332 umol/kg/day administered through diet for 10 days. The class given is functional. The conditions noted are these: 240 h. In outline: as §2
In data set [23] the test system is Rattus norvegicus. Kind of data set: Increase in liver weight in Wistar rat at 332 umol/kg/day administered through diet for 10 days. The class given is ADME, organism-based. The conditions noted are these: in vivo, po, 240 h.
For data set [24], the system named is Rattus norvegicus. Kind of data set: Increase in cholesterol level in Wistar rat liver at 169 umol/kg/day administered through diet for 10 days. It counts as ADME, organism-based. The note with it: in vivo, po, 240 h.
The test system of data set [25] is Rattus norvegicus. Description: Increase in cholesterol level in Wistar rat liver at 339 umol/kg/day administered through diet for 4 days. The note with it: in vivo, po, 96 h. The class given is ADME, organism-based.
The subject of data set [26] is Rattus norvegicus. Kind of data set: Hypolipidemic activity in Wistar rat assessed as reduction in plasma cholesterol level at 339 umol/kg/day administered through diet for 4 days. It counts as functional. The conditions noted are these: 96 h. The essentials:
as §1

In data set [27] the test system is Rattus norvegicus. Description: Hypolipidemic activity in Wistar rat assessed as reduction in plasma triglyceride level at 339 umol/kg/day administered through diet for 4 days. It counts as functional. The conditions noted are these: 96 h. The essentials:
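Young male Wistar rats (170-190 g initial weight), groups of six, were fed compound mixed into lab chow ad libitum for 4 or 10 days alongside an untreated control group. Daily dose was calculated from food consumption and body weight. Rats were bled by cardiac puncture, and plasma triglyceride was measured by automated procedure. Results are expressed as percent reduction from simultaneous controls, with Student's t test.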

Data set [28] relates to Rattus norvegicus. Description: Increase in liver weight in Wistar rat at 339 umol/kg/day administered through diet for 4 days. It counts as ADME, organism-based. The note with it: in vivo, po, 96 h.
Data set [29] has as its system Rattus norvegicus. Kind of data set: Hypolipidemic activity in Wistar rat assessed as reduction in plasma triglyceride level at 406 umol/kg/day administered through diet for 4 days. The conditions noted are these: 96 h. It counts as functional.
Data set [30] has as its system Rattus norvegicus. Description: Increase in liver weight in Wistar rat at 406 umol/kg/day administered through diet for 4 days. The class given is ADME, organism-based. The note with it: in vivo, po, 96 h.
Data set [31] deals with Rattus norvegicus. Description: Increase in cholesterol level in Wistar rat liver at 406 umol/kg/day administered through diet for 4 days. The note with it: in vivo, po, 96 h. It counts as ADME, organism-based.
Data set [32] has as its system Rattus norvegicus. Kind of data set: Hypolipidemic activity in Wistar rat assessed as reduction in plasma cholesterol level at 406 umol/kg/day administered through diet for 4 days. It counts as functional. The note with it: 96 h. In outline: as §1

Consider `CCCCCCCCCCCCCCCCOc1ccc(C(=O)CC(=O)O)cc1`, for which the Activity in the data set with Rattus norvegicus [1] and in the data set with Rattus norvegicus [3] was 0% throughout. Moreover, the inhibition in vivo at 311 µmol/kg is 29% in the data set on Rattus norvegicus [2] and 49% in the data set on Rattus norvegicus [4].
Turning to `CCCCCCCCCCCCCCOc1ccc(C(=O)CC(=O)OCCNC(C)=O)cc1`, the inhibition in vivo at 312 µmol/kg in the data set on Rattus norvegicus [5] was 35%; with Rattus norvegicus [7], 60%. The Activity worked out at 8% with Rattus norvegicus [6] and 15% in the data set on Rattus norvegicus [8].
In the case of `CCCCCCCCCCCCCCOc1ccc(C)cc1`, the inhibition in vivo at 509 µmol/kg with Rattus norvegicus [9] is 0%; in the data set on Rattus norvegicus [11], 30%. Also, the values for the Activity in the data set on Rattus norvegicus [10] and with Rattus norvegicus [12] were 10% and 0%, respectively.
For `CCCCCCCCCCCCCCOc1ccc(C(=O)CC(=O)OCc2ccccc2)cc1`, the inhibition in vivo at 84 µmol/kg in the data set with Rattus norvegicus [13] is 8%; with Rattus norvegicus [17], 16%. Also, the Activity in the data set on Rattus norvegicus [14] is recorded as 0%; in the data set with Rattus norvegicus [18] it was 10%; in the data set with Rattus norvegicus [20], 1%; with Rattus norvegicus [21] it was 0%; with Rattus norvegicus [23] it was 5%; in the data set with Rattus norvegicus [24] it was 2%. For the same compound, the inhibition in vivo at 169 µmol/kg was determined as 70% in the data set on Rattus norvegicus [15] and 15% in the data set on Rattus norvegicus [16]. Moreover, the inhibition in vivo at 332 µmol/kg in the data set with Rattus norvegicus [19] is 24%; in the data set on Rattus norvegicus [22], 43%.
For the compound `CCCCCCCCCCCCCCCCOc1ccc(C(=O)CC(=O)OC)cc1`, the Activity in the data set with Rattus norvegicus [25] is recorded as 2%; with Rattus norvegicus [28], 18%. The inhibition in vivo at 339 µmol/kg with Rattus norvegicus [26] came to 32%; in the data set with Rattus norvegicus [27], 57%.
As to `CCCCCCCCCCCCCCOc1ccc(COC(C)=O)cc1`, the inhibition in vivo at 406 µmol/kg in the data set on Rattus norvegicus [29] turned out to be 62%; with Rattus norvegicus [32], 22%. In addition, the Activity in the data set with Rattus norvegicus [30] was determined as 17%; with Rattus norvegicus [31] it was 11%.

For orientation: inhibition in vivo means the relative decrease from the control value, in per cent.
